The source made the active and inactive calls. The calls are words filed in the database; no cut-off is given here. Where a SMILES comes first, the peptide text is derived from it. [ ]: non-standard residue; d: D form. The star is where a group is joined. X6 = CC(=O)Oc1cccc(C(=O)NCc2cc(CNC(=O)c3cccc(OC(C)=O)c3OC(C)=O)c(NC(=O)CCCc3cn(CCOCCOCCOCCOCCOCCOCCOCCOCCNC(=O)COCC(=O)*)nn3)c(CNC(=O)c3cccc(OC(C)=O)c3OC(C)=O)c2)c1OC(C)=O; X1 = O=C(COCC(=O)*)NCCOCCOCCOCCOCCOCCOCCOCCOCCn1cc(CCCC(=O)Nc2c(CNC(=O)c3cccc(O)c3O)cc(CNC(=O)c3cccc(O)c3O)cc2CNC(=O)c2cccc(O)c2O)nn1; X5 = O=C(CCSSCCC(=O)*)NCCOCCOCCOCCOCCOCCn1cc(CCCC(=O)Nc2c(CNC(=O)c3cccc(O)c3O)cc(CNC(=O)c3cccc(O)c3O)cc2CNC(=O)c2cccc(O)c2O)nn1; Benzoyl(2,3-diOH) = O=C(c1cccc(O)c1O)*
What was measured:
Pseudomonas aeruginosa [1] = test: Antimicrobial activity against Pseudomonas aeruginosa harboring deltapvdF-deltapchA mutant assessed as inhibition of bacterial growth by measuring minimal inhibitory concentration incubated for 24 hrs in presence of iron-depleted CAA medium; type: functional
Pseudomonas aeruginosa [2] = test: Antimicrobial activity against Pseudomonas aeruginosa harboring deltapvdF-deltapchA mutant assessed as inhibition of bacterial growth by measuring minimal inhibitory concentration incubated for 48 hrs in presence of iron-depleted CAA medium; type: functional
Pseudomonas aeruginosa [3] = test: Antimicrobial activity against Pseudomonas aeruginosa PAO1 assessed as inhibition of bacterial growth in presence of iron-depleted CAA medium; type: functional, organism-based
Pseudomonas aeruginosa [4] = test: Antimicrobial activity against Pseudomonas aeruginosa harboring deltapvdF-deltapchA mutant assessed as increase in pfeA transcription level at 10 uM incubated for 8 hrs in presence of iron-depleted CAA medium by qRT-PCR analysis; type: functional, organism-based
Method in brief: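 Cells grown in CAA medium for 8 h at 30 °C with vigorous shaking, with or without 10 μM compound; 2.5 x 10⁸ cells stabilized in two volumes RNAprotect; RNA processed per earlier protocol; RT-qPCR with primer efficiencies from serially diluted genomic DNA; double ΔCT analysis.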

| Molecule | MIC (Pseudomonas aeruginosa [1]) [µM] | MIC (Pseudomonas aeruginosa [2]) [µM] | Activity (Pseudomonas aeruginosa [3]) | Activity (Pseudomonas aeruginosa [4]) |
| --- | --- | --- | --- | --- |
| CSCC[C@H](NC(=O)[C@H](CCC(N)=O)NC(=O)[C@@H](NC(=O)[C@H](CC(C)C)NC(=O)[C@H](CC(=O)O)NC(=O)[C@H](CC(=O)O)NC(=O)COCC(=O)NCCOCCOCCOCCOCCOCCOCCOCCOCCn1cc(CCCC(=O)Nc2c(CNC(=O)c3cccc(O)c3O)cc(CNC(=O)c3cccc(O)c3O)cc2CNC(=O)c2cccc(O)c2O)nn1)C(C)C)C(=O)N[C@@H](CO)C(=O)N1CCC[C@H]1C(=O)N[C@@H](CO)C(=O)N[C@H](C(=O)N[C@@H](CCCCN)C(N)=O)C(C)C (X1-DDLVQMSPSVK-NH2) | > 64 | > 64 | inactive |  |
| CC[C@@H](C)[C@@H](NC(=O)[C@@H](CCSC)NC(=O)[C@H](NC(=O)[C@@H](C)NC(=O)CNC(=O)[C@@H](CC(C)C)NC(=O)[C@@H](CC(=O)O)NC(=O)[C@H](NC(=O)[C@@H](CO)NC(=O)[C@@H](CO)NC(=O)[C@@H](CC(=O)O)NC(=O)c1cccc(O)c1O)C(C)C)[C@H](C)O)C(=O)N[C@@H](C(=O)N[C@H](CO)C(=O)N[C@H](CC(N)=O)C(=O)N[C@H](CCC(N)=O)C(=O)N[C@H](CC(C)C)C(=O)NCC(=O)N[C@@H](C(=O)N[C@@H](C(=O)N[C@H](CCCCN)C(N)=O)[C@H](C)CC)[C@H](C)O)[C@@H](C)O | > 64 | > 64 | inactive |  |
| CC[C@H](C)[C@H](NC(=O)[C@@H](N)C(C)C)C(=O)N[C@@H](CCC(=O)O)C(=O)N[C@@H](CC(C)C)C(=O)NCC(=O)N[C@@H](CCC(=O)O)C(=O)N[C@@H](CCC(N)=O)C(=O)N[C@H](C(=O)N[C@H](C(=O)N[C@H](C(=O)N[C@@H](C)C(=O)N[C@H](C(=O)N[C@@H](C)C(=O)N[C@@H](CCC(N)=O)C(=O)N[C@@H](CCC(=O)O)C(=O)N[C@@H](CCC(=O)O)C(=O)N[C@H](C(=O)N[C@@H](CCCCN)C(=O)N[C@@H](CCC(N)=O)C(=O)N[C@@H](CCCCNC(=O)COCC(=O)NCCOCCOCCOCCOCCOCCOCCOCCOCCn1cc(CCCC(=O)Nc2c(CNC(=O)c3cccc(OC(C)=O)c3OC(C)=O)cc(CNC(=O)c3cccc(OC(C)=O)c3OC(C)=O)cc2CNC(=O)c2cccc(OC(C)=O)c2OC(C)=O)nn1)C(N)=O)[C@@H](C)O)[C@@H](C)O)C(C)C)C(C)C)[C@@H](C)O (H-VIELGEQTVVATAQEETKQK(X6)-NH2) | > 64 | > 64 | inactive |  |
| CC[C@H](C)[C@H](NC(=O)[C@@H](N)C(C)C)C(=O)N[C@@H](CCC(=O)O)C(=O)N[C@@H](CC(C)C)C(=O)NCC(=O)N[C@@H](CCC(=O)O)C(=O)N[C@@H](CCC(N)=O)C(=O)N[C@H](C(=O)N[C@H](C(=O)N[C@H](C(=O)N[C@@H](C)C(=O)N[C@H](C(=O)N[C@@H](C)C(=O)N[C@@H](CCC(N)=O)C(=O)N[C@@H](CCC(=O)O)C(=O)N[C@@H](CCC(=O)O)C(=O)N[C@H](C(=O)N[C@@H](CCCCN)C(=O)N[C@@H](CCC(N)=O)C(=O)N[C@@H](CCCCNC(=O)c1cccc(O)c1O)C(N)=O)[C@@H](C)O)[C@@H](C)O)C(C)C)C(C)C)[C@@H](C)O (H-VIELGEQTVVATAQEETKQK(Benzoyl(2,3-diOH))-NH2) | > 64 | > 64 | inactive |  |
| CC[C@@H](C)[C@@H](NC(=O)[C@H](NC(=O)c1cccc(O)c1O)C(C)C)C(=O)N[C@H](CCC(=O)O)C(=O)N[C@H](CC(C)C)C(=O)NCC(=O)N[C@H](CCC(=O)O)C(=O)N[C@H](CCC(N)=O)C(=O)N[C@@H](C(=O)N[C@@H](C(=O)N[C@@H](C(=O)N[C@H](C)C(=O)N[C@@H](C(=O)N[C@H](C)C(=O)N[C@H](CCC(N)=O)C(=O)N[C@H](CCC(=O)O)C(=O)N[C@H](CCC(=O)O)C(=O)N[C@@H](C(=O)N[C@H](CCCCN)C(=O)N[C@H](CCC(N)=O)C(=O)N[C@H](CCCCN)C(N)=O)[C@H](C)O)[C@H](C)O)C(C)C)C(C)C)[C@H](C)O ({Benzoyl(2,3-diOH)}-[dV][dI][dE][dL]G[dE][dQ][dT][dV][dV][dA][dT][dA][dQ][dE][dE][dT][dK][dQ][dK]-NH2) | > 64 | > 64 | inactive |  |
| CC(C)[C@H](NC(=O)[C@@H](NC(=O)[C@@H](NC(=O)[C@H](CCC(N)=O)NC(=O)[C@H](CCC(=O)O)NC(=O)COCC(=O)NCCOCCOCCOCCOCCOCCOCCOCCOCCn1cc(CCCC(=O)Nc2c(CNC(=O)c3cccc(O)c3O)cc(CNC(=O)c3cccc(O)c3O)cc2CNC(=O)c2cccc(O)c2O)nn1)[C@@H](C)O)C(C)C)C(=O)N[C@@H](C)C(=O)N[C@H](C(=O)N[C@@H](C)C(=O)N[C@@H](CCC(N)=O)C(=O)N[C@@H](CCCCN)C(N)=O)[C@@H](C)O (X1-EQTVVATAQK-NH2) | > 64 | > 64 | inactive |  |
| H-GEQTVVATAQK-NH2 |  |  | inactive | inactive |
| H-DDLVQMSPSVK-NH2 |  |  | inactive | inactive |
| H-VDLGATMITSNK-NH2 |  |  | inactive | inactive |
| CC[C@H](C)[C@H](NC(=O)[C@H](CCSC)NC(=O)[C@@H](NC(=O)[C@H](C)NC(=O)CNC(=O)[C@H](CC(C)C)NC(=O)[C@H](CC(=O)O)NC(=O)[C@@H](NC(=O)[C@H](CO)NC(=O)[C@H](CO)NC(=O)[C@H](CC(=O)O)NC(=O)c1cccc(O)c1O)C(C)C)[C@@H](C)O)C(=O)N[C@H](C(=O)N[C@@H](CO)C(=O)N[C@@H](CC(N)=O)C(=O)N[C@@H](CCC(N)=O)C(=O)N[C@@H](CC(C)C)C(=O)NCC(=O)N[C@H](C(=O)N[C@H](C(=O)N[C@@H](CCCCN)C(N)=O)[C@@H](C)CC)[C@@H](C)O)[C@@H](C)O | > 64 | > 64 | inactive |  |
| CN[C@@H]1[C@@H](O)[C@@H](O[C@@H]2[C@@H](O)[C@H](O[C@H]3O[C@H](C(C)N)CC[C@H]3N)[C@@H](N)C[C@H]2N)OC[C@]1(C)O (some centres not stated) [GENTAMICIN C2] | 1 | 4 | inactive |  |
| CC[C@H](C)[C@H](NC(=O)[C@H](CCSC)NC(=O)[C@@H](NC(=O)[C@H](C)NC(=O)CNC(=O)[C@H](CC(C)C)NC(=O)[C@H](CC(=O)O)NC(=O)[C@@H](NC(=O)COCC(=O)NCCOCCOCCOCCOCCOCCOCCOCCOCCn1cc(CCCC(=O)Nc2c(CNC(=O)c3cccc(O)c3O)cc(CNC(=O)c3cccc(O)c3O)cc2CNC(=O)c2cccc(O)c2O)nn1)C(C)C)[C@@H](C)O)C(=O)N[C@H](C(=O)N[C@@H](CO)C(=O)N[C@@H](CC(N)=O)C(=O)N[C@@H](CCCCN)C(N)=O)[C@@H](C)O (X1-VDLGATMITSNK-NH2) | > 64 | > 64 | inactive |  |
| CC[C@H](C)[C@H](NC(=O)[C@@H](N)C(C)C)C(=O)N[C@@H](CCC(=O)O)C(=O)N[C@@H](CC(C)C)C(=O)NCC(=O)N[C@@H](CCC(=O)O)C(=O)N[C@@H](CCC(N)=O)C(=O)N[C@H](C(=O)N[C@H](C(=O)N[C@H](C(=O)N[C@@H](C)C(=O)N[C@H](C(=O)N[C@@H](C)C(=O)N[C@@H](CCC(N)=O)C(=O)N[C@@H](CCC(=O)O)C(=O)N[C@@H](CCC(=O)O)C(=O)N[C@H](C(=O)N[C@@H](CCCCN)C(=O)N[C@@H](CCC(N)=O)C(=O)N[C@@H](CCCCNC(=O)CCSSCCC(=O)NCCOCCOCCOCCOCCOCCn1cc(CCCC(=O)Nc2c(CNC(=O)c3cccc(O)c3O)cc(CNC(=O)c3cccc(O)c3O)cc2CNC(=O)c2cccc(O)c2O)nn1)C(N)=O)[C@@H](C)O)[C@@H](C)O)C(C)C)C(C)C)[C@@H](C)O (H-VIELGEQTVVATAQEETKQK(X5)-NH2) | > 64 | > 64 | inactive |  |
| CC[C@H](C)[C@H](NC(=O)[C@H](CCSC)NC(=O)[C@@H](NC(=O)[C@H](C)NC(=O)CNC(=O)[C@H](CC(C)C)NC(=O)[C@H](CC(=O)O)NC(=O)[C@@H](NC(=O)[C@H](CO)NC(=O)[C@H](CO)NC(=O)[C@@H](N)CC(=O)O)C(C)C)[C@@H](C)O)C(=O)N[C@H](C(=O)N[C@@H](CO)C(=O)N[C@@H](CC(N)=O)C(=O)N[C@@H](CCC(N)=O)C(=O)N[C@@H](CC(C)C)C(=O)NCC(=O)N[C@H](C(=O)N[C@H](C(=O)N[C@@H](CCCCNC(=O)c1cccc(O)c1O)C(N)=O)[C@@H](C)CC)[C@@H](C)O)[C@@H](C)O (H-DSSVDLGATMITSNQLGTIK(Benzoyl(2,3-diOH))-NH2) | > 64 | > 64 | inactive |  |
| CC[C@H](C)[C@H](NC(=O)[C@@H](NC(=O)c1cccc(O)c1O)C(C)C)C(=O)N[C@@H](CCC(=O)O)C(=O)N[C@@H](CC(C)C)C(=O)NCC(=O)N[C@@H](CCC(=O)O)C(=O)N[C@@H](CCC(N)=O)C(=O)N[C@H](C(=O)N[C@H](C(=O)N[C@H](C(=O)N[C@@H](C)C(=O)N[C@H](C(=O)N[C@@H](C)C(=O)N[C@@H](CCC(N)=O)C(=O)N[C@@H](CCC(=O)O)C(=O)N[C@@H](CCC(=O)O)C(=O)N[C@H](C(=O)N[C@@H](CCCCN)C(=O)N[C@@H](CCC(N)=O)C(=O)N[C@@H](CCCCN)C(N)=O)[C@@H](C)O)[C@@H](C)O)C(C)C)C(C)C)[C@@H](C)O ({Benzoyl(2,3-diOH)}-VIELGEQTVVATAQEETKQK-NH2) | > 64 | > 64 | inactive |  |

From ChEMBL document CHEMBL5316281, “Trojan Horse Siderophore Conjugates Induce Pseudomonas aeruginosa Suicide and Qualify the TonB Protein as a Novel Antibiotic Target” (2023)
